{"source": "paper PMC8553955", "about": "(Plant Communications, 2021)", "key": {"[1]": {"test_system": "Phelipanche ramosa seeds", "assay": "Germination stimulation activity assay on P. ramosa seeds", "conditions": "in vivo"}, "[2]": {"test_system": "A. thaliana htl-3/p35S::GFP-PrKAI2d3 seeds", "assay": "Arabidopsis germination assay, htl-3 complemented with PrKAI2d3", "assay_type": "in vivo, Arabidopsis thaliana", "conditions": "Arabidopsis Col-0, htl-3 and the three p35S::GFP-PrKAI2d3 complemented lines; data not shown", "procedure,_shortened": "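After-ripened (≥6 weeks), surface-sterilized seeds were suspended in 1 mM HEPES pH 7.5 at 10 mg/mL and dispensed at about 20–25 seeds per well. Stimulant (GR24 isomers) or DMSO control was added. Plates were incubated either 5 days at 25°C in darkness or, for thermo-inhibition, 7 days at 32–34°C under constant light (10 μmol m−2 s−1). Germination was scored as radicle protrusion. Groups were compared by Kruskal–Wallis.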"}, "[3]": {"test_system": "PrKAI2d3", "assay": "Thermostability of PrKAI2d3 by nanoDSF", "assay_type": "binding, Phelipanche ramosa", "conditions": "PrKAI2d3 at 10 μM, ligands at 100 μM", "procedure,_shortened": "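Protein at about 10 μM in PBS (100 mM phosphate pH 6.8, 150 mM NaCl) was mixed with ligand or no ligand. Intrinsic fluorescence (350/330 nm ratio) was recorded over a 1°C/min temperature ramp at 55% excitation. Apparent Tm was taken from the first derivative of the ratio curve.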"}, "[4]": {"test_system": "Phelipanche ramosa seeds", "assay": "Inhibition of P. ramosa germination stimulation induced by GR24 or 2-PEITC", "assay_type": "in vivo", "procedure,_shortened": "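Seeds from a genetic-group-1 population were surface-sterilized and conditioned in darkness at 21°C. Germination was stimulated with 10 nM (±)-GR24 or 100 nM 2-PEITC in the presence of test compound. Maximum inhibition and IC50 were derived from the response.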"}, "[5]": {"test_system": "Striga hermonthica seeds", "assay": "Germination stimulation activity assay on S. hermonthica seeds", "assay_type": "in vivo", "procedure,_shortened": "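Surface-sterilized seeds were conditioned in darkness at 30°C. Compounds were dissolved at 10 mM in DMSO, serially diluted in water/DMSO 9:1, and applied at 10−13 to 10−6 M (final water/DMSO 99:1). Controls were 1% DMSO (negative) and 1 μM (±)-GR24 (positive). Germination was expressed relative to the positive control in each assay, with at least three repeats. EC50 came from a four-parameter logistic fit.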"}, "[6]": {"test_system": "A. thaliana htl-3/ShHTL7 seeds", "assay": "Arabidopsis germination assay, htl-3 expressing ShHTL7", "assay_type": "in vivo"}, "[7]": {"test_system": "pea (Pisum sativum) shoot branching", "assay": "Pea shoot branching assay", "assay_type": "in vivo", "conditions": "direct injection in the stem, 100 μM, rms1-10"}, "[8]": {"test_system": "rice (Oryza sativa)", "conditions": "high concentration (50 μM); ref Nakamura et al., 2013; cited from earlier work"}, "[9]": {"test_system": "PrKAI2d3", "assay": "Enzymatic assays with profluorescent probes and p-nitrophenyl acetate", "assay_type": "biochemical, Phelipanche ramosa"}}, "data": [{"smiles": "S=C=NCCc1ccccc1", "note": "[2-PEITC, phenethyl isothiocyanate]", "values": [{"measurement": "Seeds of P. ramosa fold less sensitive than to (±)-GR24", "setting": "[1]", "value": "approximately 10 000 fold"}, {"measurement": "sensitivity of germination in words", "setting": "[2]", "value": "insensitive"}, {"measurement": "apparent melting temperature (Tm)", "setting": "[3]", "value": 45.1, "unit": "°C"}]}, {"smiles": "CC1=CC(=O)CC(C)(C)[C@@]1(O)/C=C/C(C)=C\\C(=O)O", "note": "[ABA, abscisic acid]", "values": [{"measurement": "IC50", "setting": "[4]; 2-PEITC (100 nM)", "value": 34, "unit": "nM"}, {"measurement": "IC50", "setting": "[4]; GR24 (10 nM)", "value": 100, "unit": "nM"}]}, {"smiles": "CC1=CC(O)OC1=O", "note": "[D-OH, 4-Hydroxy-2-methylbut-2-en-4-olide]", "values": [{"measurement": "EC50", "setting": "[5]", "value": 1200, "unit": "nM"}, {"measurement": "EC50", "setting": "[6]", "value": 3100, "unit": "nM"}, {"measurement": "effect on branching control in pea, in words", "setting": "[7]", "value": "no effect on branching control"}, {"measurement": "bioactivity in rice, in words", "setting": "[8]", "value": "bioactive"}]}, {"smiles": "CC(=O)Oc1ccc([N+](=O)[O-])cc1", "note": "[p-NPA, para-nitrophenyl acetate]", "values": [{"measurement": "PrKAI2d3 hydrolase activity with generic substrate, in words", "setting": "[9]", "value": "no hydrolytic activity was detected"}]}]}
